Converted amounts (≈) assume the structure as drawn.
Legend:
[1] = system: Trypanosoma brucei brucei; experiment: Anti-parasitic activity against Trypanosoma brucei brucei Squib-427 after 72 hrs by resazurin dye based fluorescence assay; assay type: functional
Outline: (§1)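 IC50 for growth inhibition of L. infantum, T. cruzi and T. brucei parasites, or for cytotoxicity toward human lung fibroblasts (MRC-5). Values are means of two or more independent experiments.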

Vero = experiment: Cytotoxicity against African green monkey Vero cells after 72 hrs by MTS/PMS assay; assay type: cell-based; conditions: Chlorocebus sabaeus
Outline: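 VERO mammalian cells exposed for 72 h. Cytotoxicity IC50 comes from a single test.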

[2] = Cytotoxicity against human MRC5 SV2 cells after 72 hrs by resazurin dye based fluorescence assay; assay type: cell-based; outline: as §1
[3] = system: Mycobacterium tuberculosis; experiment: Anti-tubercular activity against Mycobacterium tuberculosis H37Rv ATCC 27294 after 7 days under aerobic condition by microplate alamar blue assay; assay type: functional
Outline: (§2)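 M. tuberculosis H37Rv MIC measured in two assays: aerobic growth by MABA and hypoxic exposure by LORA. Each value is the mean of ≥2 independent determinations.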

Leishmania infantum = experiment: Anti-parasitic activity against Leishmania infantum MHOM/MA(BE)/67 amastigotes infected in mouse primary peritoneal macrophages after 5 days by giemsa staining based microscopic method; assay type: functional; outline: as §1
Trypanosoma cruzi = experiment: Anti-parasitic activity against Trypanosoma cruzi Tulahuen CL2 infected in human MRC5 cells after 7 days by chlorophenol red […]-D-galactopyranoside dye based assay; assay type: functional, cell-based; outline: as §1
[4] = system: Mycobacterium tuberculosis; experiment: Anti-tubercular activity against Mycobacterium tuberculosis H37Rv ATCC 27294 after 10 days under hypoxic condition by low-oxygen recovery assay; assay type: functional; outline: as §2
[5] = Solubility in water at pH 7 after 15 mins by HPLC method; assay type: physicochemical; conditions: water, pH 7
Outline: (§3)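 Solubility measured at 20 °C by HPLC, in water (pH 7) or 0.1 M HCl (pH 1).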

[6] = Solubility in HCl at pH 1 after 15 mins by HPLC method; assay type: physicochemical; outline: as §3
[7] = Trypanosoma brucei, Squib-427, 72 h
[8] = Mycobacterium tuberculosis, H37Rv ATCC 27294, 168 h, read-out: MIC
[9] = Leishmania infantum, MHOM/MA(BE)/67, 120 h
[10] = Trypanosoma cruzi, Tulahuen CL2, MRC5, 168 h
[11] = Mycobacterium tuberculosis, H37Rv ATCC 27294, 240 h, read-out: MIC

Compound | IC50 [1, 7] [µM] | IC50 (Vero) [µM] | IC50 ([2]; Homo sapiens, MRC-5 SV2, 72 h) [µM] | MIC [3, 8] [µM] | IC50 (Leishmania infantum; [9]) [µM] | IC50 (Trypanosoma cruzi; [10]) [µM] | MIC [4, 11] [µM] | solubility at 0.25 h [5] [µg/mL] | solubility at 0.25 h [6] [µg/mL] | IC50 (Trypanosoma cruzi) [µM] | MIC [3] [µM] | MIC [4] [µM] | IC50 [1] [µM] | IC50 ([2]; mrc5 sv2) [µM] | IC50 (Leishmania infantum) [µM]
CC1(COc2ccc(OC(F)(F)F)cc2)Cn2nc(Br)nc2S1 (stereo not given) | 34 | 89 | 42 | 24 (≈ 9.85 µg/mL) | > 64 | 6.2 | > 128 |  |  |  |  |  |  |  | 
CC1(COc2ccc(Oc3ccccc3)cc2)Cn2cc([N+](=O)[O-])nc2S1 (stereo not given) | > 64 | > 128 | > 64 | 0.76 (≈ 0.291 µg/mL) | > 64 | 0.14 | 5.3 (≈ 2.03 µg/mL) |  |  |  |  |  |  |  | 
CC1(COc2ccc(OC(F)(F)F)cc2)Cn2nc([N+](=O)[O-])nc2[S+]1[O-] (stereo not given) | 3 | 98 | 0.74 | 9.3 (≈ 3.65 µg/mL) | 0.9 | 1.2 | 90 (≈ 35.3 µg/mL) |  |  |  |  |  |  |  | 
O=[N+]([O-])c1cn2c(n1)OC(COc1ccc(Oc3ccccc3)cc1)C2 (stereo not given) | > 64 | > 128 | 19 | 0.96 (≈ 0.339 µg/mL) | 3.4 | 3.1 | > 128 |  |  |  |  |  |  |  | 
CC1(COc2ccc(Oc3ccccc3)cc2)Cn2cc([N+](=O)[O-])nc2S1(=O)=O (stereo not given) | 3.8 | > 128 | 45 | > 128 | 55 | 0.46 | > 128 |  |  |  |  |  |  |  | 
CC1(COCc2ccc(OC(F)(F)F)cc2)Cn2c([N+](=O)[O-])cnc2S1 (stereo not given) | 22 | 45 | 47 | 55 (≈ 21.4 µg/mL) | > 64 | 7.3 | 59 (≈ 23 µg/mL) |  |  |  |  |  |  |  | 
CC1(COCc2ccc(OC(F)(F)F)cc2)Cn2cc([N+](=O)[O-])nc2S1 (stereo not given) | 56 |  | > 64 | 0.24 (≈ 0.0934 µg/mL) | 57 | 0.67 | 7.9 (≈ 3.08 µg/mL) | 2.4 (≈ 6.16 µM) |  |  |  |  |  |  | 
O=[N+]([O-])c1cn2c(n1)SC(COc1ccc(OC(F)(F)F)cc1)C2 (stereo not given) | > 64 | > 128 | > 64 | 4.5 (≈ 1.63 µg/mL) | > 64 | 0.85 | 8.2 (≈ 2.96 µg/mL) |  |  |  |  |  |  |  | 
CC1(COc2ccc(N3CCC(Oc4ccc(OC(F)(F)F)cc4)CC3)cc2)Cn2cc([N+](=O)[O-])nc2S1 (stereo not given) | 59 | > 128 | > 64 | 0.073 (≈ 0.0402 µg/mL) | 53 | 0.055 | 71 (≈ 39.1 µg/mL) | 0.18 (≈ 0.327 µM) | 13 (≈ 23.6 µM) |  |  |  |  |  | 
CC1(COc2ccc(-c3ccc(C(F)(F)F)cc3)cc2)Cn2cc([N+](=O)[O-])nc2S1 (stereo not given) | 52 | > 128 | > 64 | 0.12 (≈ 0.0523 µg/mL) | > 64 | 0.035 | 46 (≈ 20 µg/mL) |  |  |  |  |  |  |  | 
CC1(COCc2ccc(OC(F)(F)F)cc2)Cn2cc([N+](=O)[O-])nc2S1(=O)=O (stereo not given) | > 64 |  | > 64 | > 128 | > 64 | 0.97 | 21 (≈ 8.85 µg/mL) |  |  |  |  |  |  |  | 
CC1(COc2ccc(OC(F)(F)F)cc2)Cn2cc([N+](=O)[O-])nc2S1(=O)=O (stereo not given) | > 64 | > 128 | > 64 | 14 (≈ 5.7 µg/mL) | > 64 | 1.8 | 15 (≈ 6.11 µg/mL) |  |  |  |  |  |  |  | 
CC1(COCc2ccc(OC(F)(F)F)cc2)Cn2cc([N+](=O)[O-])nc2[S+]1[O-] (stereo in doubt; 18) | > 64 |  | > 64 |  | > 64 | 1.6 | > 128 |  |  |  |  |  |  |  | 
CC1(COCc2ccc(OC(F)(F)F)cc2)Cn2cc([N+](=O)[O-])nc2[S+]1[O-] (stereo in doubt; 19) |  |  |  | > 128 |  |  |  |  |  | 3 |  |  |  |  | 
CC1(COc2ccc(OC(F)(F)F)cc2)Cn2cc([N+](=O)[O-])nc2[S+]1[O-] (stereo in doubt; 37) | > 64 | > 128 | > 64 |  | > 64 | 2.3 |  |  |  |  | >128 | >128 |  |  | 
CC1(COc2ccc(OC(F)(F)F)cc2)Cn2cc([N+](=O)[O-])nc2[S+]1[O-] (stereo in doubt; 38) |  |  |  |  |  |  |  |  |  | 1.7 | 26 (≈ 10.2 µg/mL) | 58 (≈ 22.7 µg/mL) | 41 |  | 
CC1(COc2ccc(Oc3ccccc3)cc2)Cn2cc([N+](=O)[O-])nc2[S+]1[O-] (stereo in doubt; 39) |  | > 128 | 53 |  | 55 |  |  |  |  | 0.19 |  | >128 | 0.36 |  | 
CC1(COc2ccc(Oc3ccccc3)cc2)Cn2cc([N+](=O)[O-])nc2[S+]1[O-] (stereo in doubt; 40) |  |  |  | > 128 |  |  |  |  |  | 0.75 |  | 25 (≈ 9.99 µg/mL) | 0.98 | 51 | 42
